According to ChEMBL document CHEMBL3576816, “5'-Silylated 3'-1,2,3-triazolyl Thymidine Analogues as Inhibitors of West Nile Virus and Dengue Virus” (J Med Chem, 2015):
The source made the active and inactive calls. No cut-off for these calls is given here.

Tests used:
Dengue virus = assay: Antiviral activity against Dengue virus infected in BHK pD2-hRucPac-2ATG cells assessed as inhibition of viral replication at 10 uM after 3 days by luciferase reporter gene assay relative to control; assay type: functional; details: for inhibition at 10 µM: 72 h
Outline: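 Renilla luciferase-bearing DENV subgenomic replicon BHK cells, kept on 3 μg/mL puromycin, seeded at 1.5 × 10^3/well without selection. Next day, 10 μM final compound in DMSO added to triplicate wells; MPA 1 μM as control inhibitor. After 3 days, medium swapped for live-cell Renilla substrate (1:1000, phenol-red-free DME, 10% FBS). Luminescence read; triplicate mean compared with DMSO-only wells.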

West Nile virus = assay: Antiviral activity against West Nile virus infected in BHK-WII RepRen1B cells assessed as inhibition of viral replication at 10 uM after 3 days by luciferase reporter gene assay relative to control; assay type: functional; details: for inhibition at 10 µM: 72 h
Outline: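 Compound (DMSO, 10 μM final) added next day in triplicate; lycorine 1 μM served as control inhibitor. Three days on, live-cell Renilla substrate (1:1000 in phenol-red-free DME, 10% FBS) replaced medium. Luminescence measured; triplicate means compared with DMSO-alone wells.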

[1] = Cytotoxicity against BHK cells infected with Dengue virus replicon assessed as cell viability at 10 uM after 3 days by CellTiter 96 aqueous one solution cell proliferation assay relative to control; assay type: cell-based, Mesocricetus auratus; details: hamster; for Activity: bhk, 72 h, 10 µM
Outline: (§1)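 DENV replicon BHK cells, 1.5 × 10^3/well, plated without antibiotic selection; next day compound in DMSO (10 μM final for screening, or eight serial dilutions), 3 days at 37°C, 5% CO2. Tetrazolium (MTS-type) reagent, absorbance 450 nm, triplicate means versus DMSO wells; CC50 = 50% reduction in proliferation; CC50s mean ± SD of two experiments, top dose 200 μM.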

[2] = Cytotoxicity against BHK cells infected with West Nile virus replicon assessed as cell viability at 10 uM after 3 days by CellTiter 96 aqueous one solution cell proliferation assay relative to control; assay type: cell-based, Mesocricetus auratus; details: hamster; for Activity: bhk, 72 h, 10 µM
Outline: as §1, with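 “WNV” for “DENV”, “about 3” for “1.5”, “Tetrazolium” for “Tetrazolium (MTS-type)”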

Human betaherpesvirus 5 = assay: Antiviral activity against Human cytomegalovirus; assay type: functional, organism-based
Hepatitis C virus = assay: Antiviral activity against HCV; assay type: functional, organism-based; details: Hepacivirus hominis
[3] = target: Human immunodeficiency virus type 1 reverse transcriptase (Human immunodeficiency virus 1) (UniProt Q72547); assay: Inhibition of HIV1 reverse transcriptase
[4] = test system: Human immunodeficiency virus 1; assay: Antiviral activity against HIV1; assay type: functional, organism-based
[5] = test system: unidentified influenza virus; assay: Antiviral activity against Influenzae virus; assay type: functional, organism-based

| SMILES | inhibition at 10 µM (Dengue virus) | inhibition at 10 µM (West Nile virus) | Activity [1] | Activity [2] | Activity (Human betaherpesvirus 5) | Activity (Hepatitis C virus) | inhibition [3] | Activity [4] | Activity [5] | inhibition (Dengue virus) | inhibition (West Nile virus) | viability at 72 h, 10 µM ([1]; BHK cells infected with Dengue virus replicon, read-out: Activity) | viability at 72 h, 10 µM ([2]; BHK cells infected with West Nile virus replicon, read-out: Activity) |
| --- | --- | --- | --- | --- | --- | --- | --- | --- | --- | --- | --- | --- | --- |
| Cc1cn([C@H]2C[C@H](NC(=O)c3c[nH]c4ccccc34)[C@@H](CO)O2)c(=O)[nH]c1=O | 4.3% | 0% | 96% | 97% |  |  |  |  |  |  |  |  |  |
| Cc1cn([C@H]2C[C@H](NC(=O)c3c4ccccc4cc4ccccc34)[C@@H](CO[Si](C)(C)C(C)(C)C)O2)c(=O)[nH]c1=O | 7.6% | 0% | 98% | 100% | inactive | inactive | inactive | inactive | inactive |  |  |  |  |
| Cc1cn([C@H]2C[C@H](n3nncc3-c3ccc(-c4ccccc4)cc3)[C@@H](CO[Si](C)(C)C(C)(C)C)O2)c(=O)[nH]c1=O | 99% | 100% | 47% | 10% | inactive | inactive | inactive | inactive | inactive |  |  |  |  |
| COc1ccc2cc(C(=O)N[C@H]3C[C@H](n4cc(C)c(=O)[nH]c4=O)O[C@@H]3CO)ccc2c1 | 0% | 0% | 100% | 100% |  |  |  |  |  |  |  |  |  |
| COc1ccc2cc(-c3cnnn3[C@H]3C[C@H](n4cc(C)c(=O)[nH]c4=O)O[C@@H]3COC(C)=O)ccc2c1 | 0% | 5.3% | 97% | 100% |  |  |  |  |  |  |  |  |  |
| Cc1ccc(S(=O)(=O)NC(=O)N[C@H]2C[C@H](n3cc(C)c(=O)[nH]c3=O)O[C@@H]2CO[Si](C)(C)C(C)(C)C)cc1 |  |  |  |  | inactive | inactive | inactive | inactive | inactive | Active | Active |  |  |
| Cc1cn([C@H]2C[C@H](NC(=O)c3ccc4ccccc4c3)[C@@H](CO)O2)c(=O)[nH]c1=O | 45% | 0% | 97% | 92% |  |  |  |  |  |  |  |  |  |
| COc1ccc2cc(-c3cnnn3[C@H]3C[C@H](n4cc(C)c(=O)[nH]c4=O)O[C@@H]3CO)ccc2c1 | 0% | 7.4% | 100% | 100% |  |  |  |  |  |  |  |  |  |
| Cc1cn([C@H]2C[C@H](NC(=O)C(c3ccccc3)(c3ccccc3)c3ccccc3)[C@@H](CO)O2)c(=O)[nH]c1=O | 16% | 0% | 94% | 95% |  |  |  |  |  |  |  |  |  |
| Cc1cn([C@H]2C[C@H](n3cc(-c4ccc5[nH]ccc5c4)nn3)[C@@H](CO)O2)c(=O)[nH]c1=O | 8.2% | 0% | 100% | 100% |  |  |  |  |  |  |  |  |  |
| Cc1cn([C@H]2C[C@H](N=[N+]=[N-])[C@@H](CO)O2)c(=O)[nH]c1=O [ZIDOVUDINE] | 0% | 0% |  |  |  |  |  |  |  |  |  | 89% | 83% |
| COc1ccc2cc(-c3cnnn3[C@H]3C[C@H](n4cc(C)c(=O)[nH]c4=O)O[C@@H]3COC3CCCCO3)ccc2c1 (some centres not stated) | 21% | 1% | 92% | 75% |  |  |  |  |  |  |  |  |  |
| Cc1cn([C@H]2C[C@H](NC(=O)Nc3ccccc3)[C@@H](CO[Si](C)(C)C(C)(C)C)O2)c(=O)[nH]c1=O |  |  |  |  | inactive | inactive | inactive | inactive | inactive | Active | Active |  |  |
| Cc1cn([C@H]2C[C@H](n3nncc3C3CC3)[C@@H](CO)O2)c(=O)[nH]c1=O | 4.7% | 0% | 100% | 97% |  |  |  |  |  |  |  |  |  |
| COC[C@H]1O[C@@H](n2cc(C)c(=O)n(C)c2=O)C[C@@H]1n1nncc1-c1ccc2cc(OC)ccc2c1 | 0% | 0% | 100% | 100% |  |  |  |  |  |  |  |  |  |
| Cc1cn([C@H]2C[C@H](NC(=O)c3c4ccccc4cc4ccccc34)[C@@H](CO)O2)c(=O)[nH]c1=O | 0% | 0% | 95% | 92% |  |  |  |  |  |  |  |  |  |

| SMILES | inhibition at 10 µM (Dengue virus) | inhibition at 10 µM (West Nile virus) | Activity [1] | Activity [2] | Activity (Human betaherpesvirus 5) | Activity (Hepatitis C virus) | inhibition [3] | Activity [4] | Activity [5] | inhibition (Dengue virus) | inhibition (West Nile virus) | viability at 72 h, 10 µM ([1]; BHK cells infected with Dengue virus replicon, read-out: Activity) | viability at 72 h, 10 µM ([2]; BHK cells infected with West Nile virus replicon, read-out: Activity) |
| --- | --- | --- | --- | --- | --- | --- | --- | --- | --- | --- | --- | --- | --- |
| Cc1cn([C@H]2C[C@H](n3nncc3-c3ccccc3)[C@@H](CO)O2)c(=O)[nH]c1=O | 0% | 4% | 100% | 99% |  |  |  |  |  |  |  |  |  |
| Cc1cn([C@H]2C[C@H](NC(=O)c3cccc4ccccc34)[C@@H](CO)O2)c(=O)[nH]c1=O | 15% | 0% | 98% | 87% |  |  |  |  |  |  |  |  |  |
| Cc1cn([C@H]2C[C@H](N=[N+]=[N-])[C@@H](CO[Si](C)(C)C(C)(C)C)O2)c(=O)[nH]c1=O | 3.6% | 17% | 87% | 96% |  |  |  |  |  |  |  |  |  |
| Cc1cn([C@H]2C[C@H](NC(=O)c3ccc(N4CCOCC4)cc3)[C@@H](CO[Si](C)(C)C(C)(C)C)O2)c(=O)[nH]c1=O |  |  |  |  | inactive | inactive | inactive | inactive | inactive | Active | Active |  |  |
| Cc1cn([C@H]2C[C@H](n3nncc3COc3ccccc3)[C@@H](CO)O2)c(=O)[nH]c1=O | 0% | 0% | 100% | 96% |  |  |  |  |  |  |  |  |  |
| Cc1cn([C@H]2C[C@H](n3nncc3-c3cccc4ccccc34)[C@@H](CO)O2)c(=O)[nH]c1=O | 0% | 3.3% | 90% | 100% |  |  |  |  |  |  |  |  |  |
| Cc1cn([C@H]2C[C@H](N3C(=O)CSC3c3c4ccccc4cc4ccccc34)[C@@H](CO)O2)c(=O)[nH]c1=O (mixture of isomers) | 0% | 12% | 96% | 100% |  |  |  |  |  |  |  |  |  |
| Cc1cn([C@H]2C[C@H](n3nncc3-c3cc4ccccc4c4ccccc34)[C@@H](CO)O2)c(=O)[nH]c1=O | 0% | 0% | 95% | 100% |  |  |  |  |  |  |  |  |  |
| CCOCOC[C@H]1O[C@@H](n2cc(C)c(=O)[nH]c2=O)C[C@@H]1n1nncc1-c1ccc2cc(OC)ccc2c1 | 13% | 0% | 95% | 89% |  |  |  |  |  |  |  |  |  |
| COc1ccc(C(OC[C@H]2O[C@@H](n3cc(C)c(=O)[nH]c3=O)C[C@@H]2n2nncc2-c2ccc3cc(OC)ccc3c2)(c2ccccc2)c2ccc(OC)cc2)cc1 | 46% | 23% | 93% | 93% |  |  |  |  |  |  |  |  |  |
| Cc1cn([C@H]2C[C@H](N3C(=O)CSC3c3ccc4[nH]ccc4c3)[C@@H](CO)O2)c(=O)[nH]c1=O (mixture of isomers) | 13% | 9.7% | 95% | 100% |  |  |  |  |  |  |  |  |  |
| Cc1cn([C@H]2C[C@H](N3C(=O)CSC3c3ccccc3)[C@@H](CO)O2)c(=O)[nH]c1=O (mixture of isomers) | 0% | 0% | 100% | 99% |  |  |  |  |  |  |  |  |  |
| Cc1cn([C@H]2C[C@H](n3cc(-c4ccc(-c5ccccc5)cc4)nn3)[C@@H](CO)O2)c(=O)[nH]c1=O | 10% | 14% | 100% | 100% |  |  |  |  |  |  |  |  |  |
| Cc1cn([C@H]2C[C@H](n3nncc3-c3ccc(Oc4ccccc4)cc3)[C@@H](CO)O2)c(=O)[nH]c1=O | 0% | 9% | 100% | 99% |  |  |  |  |  |  |  |  |  |
| Cc1cn([C@H]2C[C@H](n3nncc3-c3ccc(-c4ccccc4)cc3)[C@@H](CO)O2)c(=O)[nH]c1=O | 2.3% | 23% | 92% | 100% |  |  |  |  |  |  |  |  |  |
| Cc1cn([C@H]2C[C@H](n3nncc3C3CCCCC3)[C@@H](CO)O2)c(=O)[nH]c1=O | 10% | 0% | 100% | 100% |  |  |  |  |  |  |  |  |  |
